Results published in ChEMBL document CHEMBL2331216, “Synthesis and biological activities of a new class of heat shock protein 90 inhibitors, designed by energy-based pharmacophore virtual screening” (J Med Chem, 2013).
Calls of active or inactive are those of the source.

Key:
[1] = biological target: T1, Heat shock protein HSP90 (Homo sapiens, UniProt P07900+P08238); test: Inhibition of biotinylated geldanamycin binding to human recombinant Hsp90 ATP binding domain after 60 mins by fluorescence assay; type: protein assay
[2] = Antiproliferative activity against human breast cancer cells after 48 hrs by sulforhodamine B assay; type: functional; conditions: Cancer cell lines
Outline: (§1)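 Compounds run through the NCI DTP screen on its full human tumour cell line panels. Those that passed the selection criteria were tested twice in the five-dose concentration format. The MG_MID for each experiment is the arithmetic mean over all cell lines tested.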

[3] = Antiproliferative activity against human colon cancer cells after 48 hrs by sulforhodamine B assay; type: functional; conditions: Cancer cell lines; outline: as §1
[4] = Antiproliferative activity against human leukemia cells after 48 hrs by sulforhodamine B assay; type: functional; conditions: Leukemia cell; outline: as §1
[5] = Antiproliferative activity against human CNS cancer cells after 48 hrs by sulforhodamine B assay; type: functional; conditions: Cancer cell lines; outline: as §1
[6] = Antiproliferative activity against human ovarian cancer cells after 48 hrs by sulforhodamine B assay; type: functional; conditions: Cancer cell lines; outline: as §1
[7] = Antiproliferative activity against human prostate cancer cells after 48 hrs by sulforhodamine B assay; type: functional; conditions: Cancer cell lines; outline: as §1
[8] = Antiproliferative activity against human non-small cell lung cancer cells after 48 hrs by sulforhodamine B assay; type: functional; conditions: Cancer cell lines; outline: as §1
[9] = Antiproliferative activity against human renal cancer cells after 48 hrs by sulforhodamine B assay; type: functional; conditions: Cancer cell lines; outline: as §1
[10] = Antiproliferative activity against human melanoma cells after 48 hrs by sulforhodamine B assay; type: functional; conditions: Melanoma cell; outline: as §1
[11] = system: SF-295; test: Antiproliferative activity against human SF295 cells after 48 hrs by sulforhodamine B assay; type: functional; conditions: SF-295, 48 h; outline: as §1
[12] = system: MCF7; test: Cell cycle arrest in human MCF7 cells assessed as decrease in G0/G1 phase cells at 0.548 uM after 24 hrs by propidium iodide staining-based FACS flow cytometric analysis (reference value: 65 %); type: functional; set-up: scale not given: the % may be the effect or the level left
Outline: (§2)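 Cells were collected and DNA stained with propidium iodide. Flow cytometry gave the cell cycle phase distribution against untreated controls. Values are mean ± SD of three independent experiments.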

[13] = system: MCF7; test: Antitumor activity in human MCF7 cells assessed as induction of necrosis after 24 hrs by LDH assay; type: functional, cell-based
[14] = system: MCF7; test: Cell cycle arrest in human MCF7 cells assessed as accumulation at G2/M phase after 24 hrs by propidium iodide staining-based FACS flow cytometric analysis; type: functional; outline: as §2
[15] = biological target: T1, Heat shock protein HSP90; test: Inhibition of Hsp90 in human MCF7 cells assessed as decrease in ErbB2 level at 0.5 to 2 fold GI50 after 24 hrs by Western blotting analysis; type: cell-based
Outline: (§3)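 Total cellular extracts were analysed by Western blot for Cdk4, c-Raf, ErbB2 and Hsp72, with β-actin as the loading control.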

[16] = system: MCF7; test: Cell cycle arrest in human MCF7 cells assessed as decrease in G0/G1 phase cells at 0.548 uM after 48 hrs by propidium iodide staining-based FACS flow cytometric analysis; type: functional; outline: as §2
[17] = system: MCF7; test: Cell cycle arrest in human MCF7 cells assessed as increase in G2/M phase cells at 0.548 uM after 24 hrs by propidium iodide staining-based FACS flow cytometric analysis (reference value: 24 %); type: functional; outline: as §2
[18] = biological target: T1, Heat shock protein HSP90; test: Inhibition of Hsp90 in human MCF7 cells assessed as decrease in cRAF level at 0.5 to 2 fold GI50 after 24 hrs by Western blotting analysis; type: cell-based; outline: as §3
[19] = system: MCF7; test: Cell cycle arrest in human MCF7 cells assessed as decrease in S phase cells at 0.548 uM after 24 hrs by propidium iodide staining-based FACS flow cytometric analysis (reference value: 11 %); type: functional; set-up: scale not given: the % may be the effect or the level left; outline: as §2
[20] = biological target: T1, Heat shock protein HSP90; test: Inhibition of Hsp90 in human MCF7 cells assessed as decrease in Cdk4 level after 24 hrs by Western blotting analysis; type: cell-based; outline: as §3
[21] = biological target: T1, Heat shock protein HSP90; test: Inhibition of Hsp90 in human MCF7 cells assessed as decrease in cRAF level after 24 hrs by Western blotting analysis; type: cell-based; outline: as §3
[22] = system: MCF7; test: Cell cycle arrest in human MCF7 cells assessed as decrease in G2/M phase cells at 0.548 uM after 48 hrs by propidium iodide staining-based FACS flow cytometric analysis; type: functional; outline: as §2
[23] = biological target: T1, Heat shock protein HSP90; test: Inhibition of Hsp90 in human MCF7 cells assessed as decrease in Cdk4 level at 0.5 to 2 fold GI50 after 24 hrs by Western blotting analysis; type: cell-based; outline: as §3
[24] = system: MCF7; test: Cell cycle arrest in human MCF7 cells assessed as accumulation at sub G0/G1 phase at 0.548 uM after 48 hrs by propidium iodide staining-based FACS flow cytometric analysis; type: functional; outline: as §2
[25] = biological target: T1, Heat shock protein HSP90; test: Inhibition of Hsp90 in human MCF7 cells assessed as upregulation of Hsp72 at 0.5 to 2 fold GI50 after 24 hrs by Western blotting analysis; type: cell-based; outline: as §3
[26] = system: MCF7; test: Cell cycle arrest in human MCF7 cells assessed as decrease in S phase cells at 0.548 uM after 48 hrs by propidium iodide staining-based FACS flow cytometric analysis; type: functional; outline: as §2
[27] = system: NCI-H522; test: Antiproliferative activity against human NCI-H522 cells after 48 hrs by sulforhodamine B assay; type: functional; conditions: NCI-H522, 48 h; outline: as §1
[28] = biological target: T1, Heat shock protein HSP90; test: Inhibition of Hsp90 in human MCF7 cells assessed as decrease in ErbB2 level after 24 hrs by Western blotting analysis; type: cell-based; outline: as §3

Row | Structure (SMILES) | EC50 [1] | GI50 [2] | GI50 [3] | GI50 [4] | GI50 [5] | GI50 [6] | GI50 [7] | GI50 [8] | GI50 [9] | GI50 [10] | other results
1 | COc1ccccc1-c1cc(-c2cccc(NS(C)(=O)=O)c2)nc(N)c1C#N | 634 nM |  |  |  |  |  |  |  |  |  | 
2 | CN(C)c1ccc(-c2cc(-c3cccc(NS(C)(=O)=O)c3)nc(N)c2C#N)cc1 | 371 nM | 100 nM | 40 nM | 40 nM | 40 nM | 80 nM | 30 nM | 60 nM | 50 nM | 60 nM | 
3 | CS(=O)(=O)Nc1cccc(-c2cc(-c3ccccc3Cl)c(C#N)c(N)n2)c1 | 950 nM | 460 nM | 550 nM | 580 nM | 510 nM | 980 nM | 780 nM | 1100 nM | 660 nM | 660 nM | 
4 | COc1ccc(-c2cc(-c3cccc(NS(C)(=O)=O)c3)nc(N)c2C#N)cc1 | 541 nM | 140 nM | 100 nM | 100 nM | 80 nM | 220 nM | 130 nM | 130 nM | 130 nM | 80 nM | 
5 | COc1cccc(-c2cc(-c3cccc(NS(C)(=O)=O)c3)nc(N)c2C#N)c1O | 252 nM | 260 nM | 150 nM | 140 nM | 160 nM | 210 nM | 130 nM | 250 nM | 290 nM | 120 nM | GI50 [11]: 43 nM; Activity [12]: 40%; Activity [13]: Active; Activity [14]: Dose-dependent effect; inhibition [15]: Active; Activity [16]: Active; Activity [17]: 53%; inhibition [18]: Active; Activity [19]: 7%; inhibition [20]: Dose-dependent effect; inhibition [21]: Dose-dependent effect; Activity [22]: Active; inhibition [23]: Active; Activity [24]: Active; inhibition [25]: Active; Activity [26]: Active; GI50 [27]: 24 nM; inhibition [28]: Dose-dependent effect
6 | CS(=O)(=O)Nc1cccc(-c2cc(-c3ccccc3Br)c(C#N)c(N)n2)c1 | > 10000 nM |  |  |  |  |  |  |  |  |  | 

Further lines, with some results ahead:

Row | EC50 [1] | Structure (SMILES) | GI50 [2] | GI50 [3] | GI50 [4] | GI50 [5] | GI50 [6] | GI50 [7] | GI50 [8] | GI50 [9] | GI50 [10] | other results
7 | 783 nM | CCN(CC)c1ccc(-c2cc(-c3cccc(NS(C)(=O)=O)c3)nc(N)c2C#N)cc1 |  |  |  |  |  |  |  |  |  | 
8 | > 10000 nM | CS(=O)(=O)Nc1cccc(-c2cc(-c3cccc(F)c3)c(C#N)c(N)n2)c1 |  |  |  |  |  |  |  |  |  | 
9 | > 10000 nM | CS(=O)(=O)Nc1cccc(-c2cc(-c3ccc(O)cc3)c(C#N)c(N)n2)c1 |  |  |  |  |  |  |  |  |  | 
10 | > 10000 nM | COc1cccc(-c2cc(-c3cccc(NS(C)(=O)=O)c3)nc(N)c2C#N)c1 |  |  |  |  |  |  |  |  |  | 
11 | 867 nM | COc1ccc(-c2cc(-c3cccc(NS(C)(=O)=O)c3)nc(N)c2C#N)cc1OC |  |  |  |  |  |  |  |  |  | 
